Key:
Type in all cases: functional, cell-based
P2Y purinoceptor 6 = P2Y purinoceptor 6 (Homo sapiens, UniProt Q15077); assay: Agonist activity evaluated as change in the level of cytosolic calcium in 1321N astrocytoma cells infected with a retrovirus encoding the human P2Y6 receptor
Method in brief: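 Cells grown to confluence, then loaded with Fluo-3 AM (2.5 μM final) for 60 min at 25 °C in buffer (mM: KCl 10.0, NaCl 118, CaCl2 2.5, MgCl2 1.0, HEPES 20, glucose 10; pH 7.4). Dye washed off. Activation read as change in fluorescence intensity on FLIPR (cytosolic calcium mobilization). Agonist potency given as EC50.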

P2Y purinoceptor 4 [1] = target: T1, P2Y purinoceptor 4 (Homo sapiens, UniProt P51582); assay: Agonist activity evaluated as change in the level of cytosolic calcium in 1321N astrocytoma cells infected with a retrovirus encoding the human P2Y4 receptor
T1 sequence (P51582 whole entry): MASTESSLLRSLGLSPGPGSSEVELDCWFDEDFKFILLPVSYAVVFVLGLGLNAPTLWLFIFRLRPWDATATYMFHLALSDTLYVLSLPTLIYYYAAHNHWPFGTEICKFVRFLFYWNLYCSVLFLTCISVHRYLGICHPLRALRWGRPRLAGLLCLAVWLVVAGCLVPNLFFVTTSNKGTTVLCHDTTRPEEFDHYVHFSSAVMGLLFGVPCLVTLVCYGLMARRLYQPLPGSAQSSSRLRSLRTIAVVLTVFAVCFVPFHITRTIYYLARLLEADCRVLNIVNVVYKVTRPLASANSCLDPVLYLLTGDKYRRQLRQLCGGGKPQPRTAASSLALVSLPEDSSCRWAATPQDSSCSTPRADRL

P2Y purinoceptor 1 = P2Y purinoceptor 1 (Homo sapiens, UniProt P47900); assay: Agonist activity evaluated as change in the level of cytosolic calcium in 1321N astrocytoma cells infected with a retrovirus encoding the human P2Y1 receptor at 100 uM; IA is inactive
Sequence of P2Y purinoceptor 1 (P47900 whole entry): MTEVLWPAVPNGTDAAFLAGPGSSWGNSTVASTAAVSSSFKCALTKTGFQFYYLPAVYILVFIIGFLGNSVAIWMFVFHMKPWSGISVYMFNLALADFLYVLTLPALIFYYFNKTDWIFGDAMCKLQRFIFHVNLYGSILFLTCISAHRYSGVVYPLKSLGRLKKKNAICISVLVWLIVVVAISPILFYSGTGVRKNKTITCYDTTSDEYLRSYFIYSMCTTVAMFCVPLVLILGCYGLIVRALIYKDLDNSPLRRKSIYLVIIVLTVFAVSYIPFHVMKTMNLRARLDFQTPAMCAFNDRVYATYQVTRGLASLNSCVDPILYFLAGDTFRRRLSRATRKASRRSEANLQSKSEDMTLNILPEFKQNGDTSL

P2Y purinoceptor 2 [2] = target: T2, P2Y purinoceptor 2 (Homo sapiens, UniProt P41231); assay: Agonist activity evaluated as change in the level of cytosolic calcium in 1321N astrocytoma cells infected with a retrovirus encoding the human P2Y2 receptor
T2 sequence (P41231 whole entry): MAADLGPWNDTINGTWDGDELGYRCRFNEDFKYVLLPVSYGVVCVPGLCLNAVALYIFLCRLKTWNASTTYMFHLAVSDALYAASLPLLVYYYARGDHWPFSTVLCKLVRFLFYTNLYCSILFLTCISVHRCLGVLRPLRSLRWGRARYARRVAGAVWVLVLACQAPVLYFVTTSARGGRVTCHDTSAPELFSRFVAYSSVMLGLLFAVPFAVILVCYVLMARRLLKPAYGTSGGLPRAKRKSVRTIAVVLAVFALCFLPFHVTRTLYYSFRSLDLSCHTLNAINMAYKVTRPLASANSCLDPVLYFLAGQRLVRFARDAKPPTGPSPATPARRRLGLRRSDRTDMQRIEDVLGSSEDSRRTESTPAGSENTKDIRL

P2Y purinoceptor 4 [3] = target: T1, P2Y purinoceptor 4; assay: Agonist activity evaluated as change in the level of cytosolic calcium in 1321N astrocytoma cells infected with a retrovirus encoding the human P2Y4 receptor at 100 uM; IA is inactive
P2Y purinoceptor 2 [4] = target: T2, P2Y purinoceptor 2; assay: Agonist activity evaluated as change in the level of cytosolic calcium in 1321N astrocytoma cells infected with a retrovirus encoding the human P2Y2 receptor at 100 uM; IA is inactive

Sequence of P2Y purinoceptor 6 (Q15077 whole entry): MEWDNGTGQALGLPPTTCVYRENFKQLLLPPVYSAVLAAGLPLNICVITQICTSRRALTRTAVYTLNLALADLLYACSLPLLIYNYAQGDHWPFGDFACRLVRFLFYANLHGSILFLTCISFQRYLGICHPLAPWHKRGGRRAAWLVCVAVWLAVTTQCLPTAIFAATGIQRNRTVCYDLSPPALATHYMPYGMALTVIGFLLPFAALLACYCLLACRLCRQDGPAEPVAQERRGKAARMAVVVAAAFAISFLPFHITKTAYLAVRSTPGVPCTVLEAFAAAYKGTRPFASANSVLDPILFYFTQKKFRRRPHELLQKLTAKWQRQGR

Row | SMILES | EC50 (P2Y purinoceptor 6) | EC50 (P2Y purinoceptor 4 [1]) | EC50 (P2Y purinoceptor 1) | EC50 (P2Y purinoceptor 2 [2]) | EC50 (P2Y purinoceptor 4 [3]) | EC50 (P2Y purinoceptor 2 [4])
1 | O=c1ccn([C@@H]2O[C@H](COP(=O)(O)OP(=O)(O)OP(=O)(O)O)[C@@H](O)[C@H]2O)c(=O)[nH]1 [URIDINE TRIPHOSPHATE] | > 10 µM | 0.1 µM | Not Active | 0.03 µM |  | 
2 | O=c1ccn([C@@H]2O[C@H](COP(=O)(O)OP(=O)(O)O)[C@@H](O)[C@H]2O)c(=O)[nH]1 [URIDINE_DIPHOSPHATE] | 0.1 µM |  | Not Active | > 10 µM | Not Active | 
3 | O=c1ccn([C@@H]2O[C@H](COP(=O)(O)OP(=O)(O)OP(=O)(O)OP(=O)(O)OC[C@@H]3O[C@H](n4ccc(=O)[nH]c4=O)[C@@H](O)[C@H]3O)[C@@H](O)[C@H]2O)c(=O)[nH]1 | 20 µM | 0.4 µM | Not Active |  |  | 
4 | O=c1ccn([C@@H]2O[C@H](COP(=O)(O)OP(=O)(O)OP(=O)(O)OP(=O)(O)OP(=O)(O)OP(=O)(O)OC[C@@H]3O[C@H](n4ccc(=O)[nH]c4=O)[C@@H](O)[C@H]3O)[C@@H](O)[C@H]2O)c(=O)[nH]1 | > 30 µM | > 30 µM | Not Active | 9.8 µM |  | 
5 | O=c1ccn([C@@H]2O[C@H](COP(=O)(O)OP(=O)(O)OP(=O)(O)OC[C@@H]3O[C@H](n4ccc(=O)[nH]c4=O)[C@@H](O)[C@H]3O)[C@@H](O)[C@H]2O)c(=O)[nH]1 | 0.2 µM | > 100 µM | Not Active | 22 µM |  | 
6 | O=c1ccn([C@@H]2O[C@H](COP(=O)(O)OP(=O)(O)OC[C@@H]3O[C@H](n4ccc(=O)[nH]c4=O)[C@@H](O)[C@H]3O)[C@@H](O)[C@H]2O)c(=O)[nH]1 | > 30 µM |  | Not Active |  | Not Active | Not Active
7 | O=c1ccn([C@@H]2O[C@H](COP(=O)(O)OP(=O)(O)OP(=O)(O)OP(=O)(O)OP(=O)(O)OC[C@@H]3O[C@H](n4ccc(=O)[nH]c4=O)[C@@H](O)[C@H]3O)[C@@H](O)[C@H]2O)c(=O)[nH]1 | > 30 µM | > 20 µM | Not Active | 5.6 µM |  | 
8 | O=c1ccn([C@@H]2O[C@H](COP(=O)(O)OP(=O)(O)OP(=O)(O)OP(=O)(O)OP(=O)(O)OP(=O)(O)OP(=O)(O)OC[C@@H]3O[C@H](n4ccc(=O)[nH]c4=O)[C@@H](O)[C@H]3O)[C@@H](O)[C@H]2O)c(=O)[nH]1 | > 100 µM | > 30 µM | Not Active | 8.4 µM |  | 
